Calls of active or inactive are those of the source. The rule behind the calls is not given here.
Key:
[1] = system: Trypanosoma brucei; assay: Inhibition of Trypanosoma brucei recombinant His-tagged TryS expressed in Escherichia coli BL21 (DE3) assessed as residual enzyme activity by measuring inorganic phosphate release at 30 uM after 15 mins by malachite green dye based end-point assay
Method in brief: (§1)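 His-tagged TryS expressed in E. coli BL21(DE3), Ni-NTA then gel filtration/ion exchange purified. Reaction buffer: 100 mM HEPES pH 7.4, 5 mM DTT, 10 mM MgSO4, 0.5 mM EDTA, 9 mM NaCl, 10% DMSO; 150 µM ATP, 2 mM spermidine; glutathione 0.05 (Tb), 0.57 (Tc), 0.25 mM (Li). Stopped at 15 min, malachite green phosphate read at 650 nm, blank-corrected versus DMSO; screen at 30 µM, IC50 if >50% inhibition.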

[2] = Inhibition of Trypanosoma cruzi recombinant His-tagged TryS expressed in Escherichia coli BL21 (DE3) assessed as inorganic phosphate release after 15 mins by malachite green dye based end-point assay; method in brief: as §1
[3] = Inhibition of Leishmania infantum recombinant His-tagged TryS expressed in Escherichia coli BL21 (DE3) assessed as inorganic phosphate release after 15 mins by malachite green dye based end-point assay; method in brief: as §1
[4] = system: Trypanosoma brucei brucei; assay: Antitrypanosomal activity against bloodstream forms of Trypanosoma brucei brucei 427 stably transfected with pHD449 plasmid assessed as parasite viability at 5 uM after 24 hrs by propidium iodide staining based flow cytometry; type: functional
[5] = system: Trypanosoma cruzi; assay: Inhibition of Trypanosoma cruzi recombinant His-tagged TryS expressed in Escherichia coli BL21 (DE3) assessed as residual enzyme activity by measuring inorganic phosphate release at 30 uM after 15 mins by malachite green dye based end-point assay; method in brief: as §1
[6] = system: Trypanosoma brucei brucei; assay: Antitrypanosomal activity against bloodstream forms of Trypanosoma brucei brucei 427 stably transfected with pHD449 plasmid assessed as reduction in parasite viability after 24 hrs by propidium iodide staining based flow cytometry; type: functional, organism-based; settings: Trypanosoma brucei, 427, 24 h
[7] = Selectivity index, ratio of EC50 for mouse J774 cells to EC50 for bloodstream forms of Trypanosoma brucei brucei 427 stably transfected with pHD449 plasmid; type: toxicity, cell-based; settings: read-out: Ratio EC50
[8] = system: Leishmania infantum; assay: Inhibition of Leishmania infantum recombinant His-tagged TryS expressed in Escherichia coli BL21 (DE3) assessed as residual enzyme activity by measuring inorganic phosphate release at 30 uM after 15 mins by malachite green dye based end-point assay; method in brief: as §1
[9] = Aqueous solubility of compound in phosphate buffer at 0.25 mg at pH 7.4 after 48 hrs by HPLC based shake flask method; type: physicochemical
[10] = system: Asteroidea; assay: Inhibition of M phase starfish oocytes CDK1/cyclin B at 10 uM using histone H1 as substrate after 30 mins by scintillation counting method
Method in brief: (§2)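 Radiometric kinase assay with 15 µM ATP, 30 min at 30 °C in buffer A (10 mM MgCl2, 1 mM EGTA, 1 mM DTT, 25 mM Tris-HCl pH 7.5, 50 µg/mL heparin); BSA 0.15 mg/mL added except for CDK2. Substrates: histone H1 (CDK1, CDK2, CDK5), CDK7/9-Tide (CDK9), RS peptide (DYRK1A, CLK1), GS-1 (GSK-3). Stopped onto P81 paper, acid-washed, scintillation counted; activity as % of DMSO control.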

[11] = molecular target: CDK2/Cyclin A2 (Homo sapiens) (UniProt P24941+P20248); assay: Inhibition of human recombinant CDK2/cyclin A at 10 uM using histone H1 as substrate after 30 mins by scintillation counting method; type: protein-complex assay; method in brief: as §2
[12] = molecular target: Cyclin-dependent kinase 5/CDK5 activator 1 (Homo sapiens) (UniProt Q00535+Q15078); assay: Inhibition of human recombinant CDK5/p25 expressed in Escherichia coli at 10 uM using histone H1 as substrate after 30 mins by scintillation counting method; method in brief: as §2
[13] = molecular target: CDK9/cyclin T1 (Homo sapiens) (UniProt O60563+P50750); assay: Inhibition of human recombinant CDK9/cyclinT expressed in insect cells at 10 uM using CDK7/9-Tide as substrate after 30 mins by scintillation counting method; method in brief: as §2
[14] = molecular target: Glycogen synthase kinase-3 (Sus scrofa) (UniProt B2LUN4+I6LNT8); assay: Inhibition of porcine brain GSK-3alpha/beta at 10 uM using GS-1 as substrate after 30 mins by scintillation counting method; method in brief: as §2
[15] = species: Sus scrofa; assay: Inhibition of porcine brain CK1delta/epsilon at 10 uM using CKS peptide as substrate after 30 mins by scintillation counting method
Method in brief: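 Native porcine brain CK1δ/ε purified on axin 2-sepharose, assayed with 0.67 µg CKS peptide and 15 µM ATP, 30 min at 30 °C; phosphate incorporation captured on P81 paper, counted by scintillation, expressed as % of activity without inhibitor.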

[16] = molecular target: Dual specificity protein kinase CLK1 (Mus musculus) (UniProt P22518); assay: Inhibition of GST-tagged mouse recombinant CLK1 expressed in Escherichia coli at 10 uM after 30 mins by scintillation counting method; method in brief: as §2
[17] = molecular target: Dual specificity tyrosine-phosphorylation-regulated kinase 1A (Homo sapiens) (UniProt Q13627); assay: Inhibition of GST-tagged human recombinant DYRK1A expressed in Escherichia coli at 10 uM after 30 mins by scintillation counting method; method in brief: as §2

Chain of Dual specificity protein kinase CLK1 (Mus musculus) (P22518 whole entry, looked up): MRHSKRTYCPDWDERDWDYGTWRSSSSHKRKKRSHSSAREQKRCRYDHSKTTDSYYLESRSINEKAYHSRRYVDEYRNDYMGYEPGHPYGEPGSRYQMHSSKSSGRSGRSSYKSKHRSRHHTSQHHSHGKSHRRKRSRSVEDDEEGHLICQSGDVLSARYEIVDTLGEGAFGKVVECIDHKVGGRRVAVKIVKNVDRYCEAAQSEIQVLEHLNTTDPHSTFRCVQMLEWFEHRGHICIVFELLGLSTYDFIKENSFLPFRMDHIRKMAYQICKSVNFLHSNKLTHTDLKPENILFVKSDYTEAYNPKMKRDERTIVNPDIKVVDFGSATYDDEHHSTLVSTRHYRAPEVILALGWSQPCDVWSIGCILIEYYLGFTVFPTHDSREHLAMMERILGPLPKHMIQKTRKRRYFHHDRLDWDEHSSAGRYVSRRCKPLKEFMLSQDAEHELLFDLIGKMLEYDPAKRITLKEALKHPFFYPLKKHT
Chain of Cyclin-dependent kinase 5/CDK5 activator 1 (Homo sapiens) (Q00535 whole entry): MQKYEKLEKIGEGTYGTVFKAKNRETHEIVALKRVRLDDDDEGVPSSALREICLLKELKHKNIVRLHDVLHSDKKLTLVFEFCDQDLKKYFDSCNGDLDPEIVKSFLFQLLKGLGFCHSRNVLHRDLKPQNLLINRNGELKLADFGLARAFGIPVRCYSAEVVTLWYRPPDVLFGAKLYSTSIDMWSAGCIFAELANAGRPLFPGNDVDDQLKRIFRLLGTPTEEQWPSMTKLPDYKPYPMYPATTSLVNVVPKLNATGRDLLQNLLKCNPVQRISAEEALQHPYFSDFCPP
Chain of Cyclin-dependent kinase 5/CDK5 activator 1 (Homo sapiens) (Q15078 99-307 partner limits assumed): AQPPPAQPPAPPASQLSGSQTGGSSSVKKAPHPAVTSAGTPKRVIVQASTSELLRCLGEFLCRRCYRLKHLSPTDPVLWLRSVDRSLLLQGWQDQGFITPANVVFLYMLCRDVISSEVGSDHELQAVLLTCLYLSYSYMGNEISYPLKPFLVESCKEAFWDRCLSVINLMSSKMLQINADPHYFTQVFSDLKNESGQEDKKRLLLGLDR

Row | SMILES | Activity [1] [%] | IC50 [3] [µM] | Activity [5] [%] | EC50 [6] [µM] | Activity [8] [%] | IC50 [2] [µM] | Activity [4] [%] | selectivity ratio [7] | also measured
1 | O=C(CN1C(=O)Cc2c([nH]c3ccc(Br)cc23)-c2ccc(Cl)cc21)NCc1ccc(C(F)(F)F)cc1 | 63.5 |  |  | 1.8 | 55.4 | 9 |  | > 18 | 
2 | O=C(CN1C(=O)Cc2c([nH]c3ccc(Br)cc23)-c2ccc(Cl)cc21)NCc1ccc(O)cc1 | 58 | 10 |  | 0.84 |  | 9 |  | 238 | solubility thermodynamic at 48 h [9]: < 4.8 µM
3 | O=C(CN1C(=O)Cc2c([nH]c3ccc(Br)cc23)-c2ccc(Cl)cc21)NCc1ccccc1 | 45.2 |  | 72.8 | 0.04 | 50 |  |  | 1410 | solubility thermodynamic at 48 h [9]: < 0.49 µM; inhibition [10]: inactive; inhibition [11]: inactive; inhibition [12]: inactive; inhibition [13]: inactive; inhibition [14]: inactive; inhibition [15]: inactive; inhibition [16]: inactive; inhibition [17]: inactive
4 | O=C(CN1C(=O)Cc2c([nH]c3ccc(Br)cc23)-c2ccc(Cl)cc21)NCc1ccc(Cl)cc1 | 50.1 |  |  | 0.8 | 109 | 11 |  | > 62 | 
5 | CNCCNC(=O)CN1C(=O)Cc2c([nH]c3ccc(C(F)(F)F)cc23)-c2ccccc21 | 70 | 0.35 | 44.5 | 8.3 |  |  |  | 1 | 
6 | O=C(CN1C(=O)Cc2c([nH]c3ccc(Br)cc23)-c2ccc(Cl)cc21)NCc1cccc(Cl)c1 | 55.9 | 17 |  | 1.1 |  | 11 |  | 91 | 

Continued, in another order:

Row | Activity [1] [%] | IC50 [3] [µM] | Activity [5] [%] | EC50 [6] [µM] | Activity [8] [%] | SMILES | IC50 [2] [µM] | Activity [4] [%] | selectivity ratio [7] | also measured
7 | 55.3 | 23 |  |  |  | O=C(CN1C(=O)Cc2c([nH]c3ccc(Br)cc23)-c2ccc(Cl)cc21)NCc1ccccc1Cl | 11 | 53.2 |  | 
8 | 65.2 | 1.2 | 58.1 |  |  | O=C(CN1C(=O)Cc2c([nH]c3ccc(Br)cc23)-c2ccc(Cl)cc21)NCc1ccncc1 |  | 49.1 |  | 
9 | 42 | 19 |  | 0.84 |  | O=C(CN1C(=O)Cc2c([nH]c3ccc(Br)cc23)-c2ccc(Cl)cc21)NCc1ccc(Cl)c(Cl)c1 | 9 |  | 12 | 
10 | 75.8 |  | 54.8 |  | 95.5 | O=C(CN1C(=O)Cc2c([nH]c3ccc(Br)cc23)-c2ccc(Cl)cc21)NCc1ccccn1 |  | 33.8 |  | 
11 | 64.8 | 11 |  |  |  | O=C(CN1C(=O)Cc2c([nH]c3ccc(Br)cc23)-c2ccc(Cl)cc21)NCc1cccnc1 | 9 | 59.4 |  | 
12 | 53.5 | 24 |  | 1 |  | COc1ccc(CNC(=O)CN2C(=O)Cc3c([nH]c4ccc(Br)cc34)-c3ccc(Cl)cc32)cc1 | 11 |  | 22 | 
13 | 53.7 |  |  | 0.3 | 48.6 | Cc1ccc(CNC(=O)CN2C(=O)Cc3c([nH]c4ccc(Br)cc34)-c3ccc(Cl)cc32)cc1 | 9 |  | > 167 | solubility thermodynamic at 48 h [9]: < 0.48 µM
